Assay results from PMC5760963 (Journal of Pharmaceutical Analysis, 2012).

Experiments:
[1] = assay type: in vivo; details: human, plasma, po, 75 mg, 75 mg oral, fed, healthy Indian subjects, mean ±SD; for AUC(0-t): AUC 0–48, reference formulation (TAMIFLU); for AUC(0-inf): reference formulation (TAMIFLU); for half-life: t1/2, reference formulation (TAMIFLU)
In short: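 Healthy Indian volunteers (n=42), fed, single oral 75 mg capsule of test compound, test and reference formulations over two periods. Blood taken 0–48 h into K3EDTA tubes on ice (<10 °C). Plasma mixed 95:5 v/v with dichlorvos stock (4 mg/mL) and stored at −20 °C, then below −70 °C. Parent and carboxylate metabolite measured by validated LC–MS/MS. Calibration ranges were 0.5–200 and 2.0–800 ng/mL.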

[2] = cited from earlier work
[3] = cited from earlier work; for renal excretion (share of dose): 100 mg dose, as OSTC or as unchanged drug
[4] = Stability of analytes in spiked human plasma and wet extract; assay type: physicochemical; details: for Mean stability sample ±SD: n=6
In short: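 Human blank plasma spiked at LQC (OST/OSTC 1.5/6.0 ng/mL) and HQC (160/640 ng/mL), with dichlorvos as esterase inhibitor. Bench top (room temperature), autosampler (wet extract), freeze-thaw and long term (−20 °C, −70 °C) stability were tested, six replicates per level. Samples were thawed in an ice bath below 10 °C and extracted. Stability was read as analyte/IS area ratio by LC–MS/MS against freshly prepared comparison standards.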

[5] = hydrolysis controlled; cited from earlier work
[6] = following oral administration of OST in healthy volunteers
[7] = Bench top stability (ambient temperature), 12 h, HQC (160/640 ng/mL OST/OSTC)
[8] = Bench top stability (ambient temperature), 12 h, HQC, vs comparison samples
[9] = Bench top stability (ambient temperature), 12 h, LQC (1.5/6.0 ng/mL OST/OSTC)
[10] = Bench top stability (ambient temperature), 12 h, LQC, vs comparison samples
[11] = Freeze & thaw stability in plasma, 5 cycles, −20 °C, HQC
[12] = Freeze & thaw stability in plasma, 5 cycles, −20 °C, LQC
[13] = Freeze & thaw stability in plasma, 5 cycles, −70 °C, HQC
[14] = Freeze & thaw stability in plasma, 5 cycles, −70 °C, LQC
[15] = Long term stability in plasma: 61 days, −20 °C, HQC
[16] = Long term stability in plasma: 61 days, −20 °C, LQC
[17] = Long term stability in plasma: 61 days, −70 °C, HQC
[18] = Long term stability in plasma: 61 days, −70 °C, LQC
[19] = Wet extract stability (5 °C), 25 h, HQC
[20] = Wet extract stability (5 °C), 25 h, LQC
[21] = Wet extract stability (25 °C), 10 h, HQC
[22] = Wet extract stability (25 °C), 10 h, LQC

| AUC(0-t) [1] [ng·h/mL] | AUC(0-inf) [1] [ng·h/mL] | half-life [1] [h] | Mean stability sample ±SD [4, 7] [ng/mL] | Change (%) [4, 8] [%] | Mean stability sample ±SD [4, 9] [ng/mL] | Change (%) [4, 10] [%] | Change (%) [4, 11] [%] | Mean stability sample ±SD [4, 11] [ng/mL] | Change (%) [4, 12] [%] | Mean stability sample ±SD [4, 12] [ng/mL] | Change (%) [4, 13] [%] | Mean stability sample ±SD [4, 13] [ng/mL] | Change (%) [4, 14] [%] | Mean stability sample ±SD [4, 14] [ng/mL] | Change (%) [4, 15] [%] | Mean stability sample ±SD [4, 15] [ng/mL] | Change (%) [4, 16] [%] | Mean stability sample ±SD [4, 16] [ng/mL] | Compound | renal excretion (share of dose) [3] [%] | also measured |
| --- | --- | --- | --- | --- | --- | --- | --- | --- | --- | --- | --- | --- | --- | --- | --- | --- | --- | --- | --- | --- | --- |
| 3900 ± 721 | 3990 ± 729 | 7.5 ± 0.96 | 653.1 ± 23.7 | 1.40 | 5.841 ± 0.495 | 1.40 | −1.57 | 626.2 ± 22.7 | −2.79 | 5.583 ± 0.553 | −1.57 | 626.0 ± 25.6 | 0.35 | 5.762 ± 0.394 | −0.85 | 698.4 ± 16.6 | 2.72 | 6.791 ± 0.273 | CCC(CC)O[C@@H]1C=C(C(=O)O)C[C@H](N)[C@H]1NC(C)=O [Oseltamivir carboxylate, oseltamivir carboxylate] | 63 | protein bound [2]: about 43%; time to maximum plasma levels (Cmax) [3, 6]: ≤ 5 h; time until detectable in plasma [3, 6]: about 30 min; Change (%) [4, 17]: 0.43%; Mean stability sample ±SD [4, 17]: 707.4 ± 19.0 ng/mL; Change (%) [4, 18]: −1.82%; Mean stability sample ±SD [4, 18]: 6.492 ± 0.328 ng/mL; Change (%) [4, 19]: 0.47%; Mean stability sample ±SD [4, 19]: 647.2 ± 18.2 ng/mL; Change (%) [4, 20]: 4.55%; Mean stability sample ±SD [4, 20]: 5.983 ± 0.556 ng/mL; Change (%) [4, 21]: −0.31%; Mean stability sample ±SD [4, 21]: 642.4 ± 13.4 ng/mL; Change (%) [4, 22]: 5.77%; Mean stability sample ±SD [4, 22]: 6.050 ± 0.393 ng/mL |
| 153 ± 35 | 163 ± 37 | 4.97 ± 3.27 | 167.0 ± 9.5 | 0.60 | 1.430 ± 0.043 | 2.14 | −3.05 | 159.3 ± 9.1 | −4.23 | 1.364 ± 0.075 | −2.44 | 160.2 ± 5.4 | 1.41 | 1.442 ± 0.070 | 1.18 | 172.3 ± 3.9 | −3.61 | 1.635 ± 0.096 | CCOC(=O)C1=C[C@@H](OC(CC)CC)[C@H](NC(C)=O)[C@@H](N)C1 [Oseltamivir, oseltamivir] | 3 | stability of OST concentration in samples kept on ice [5]: up to 1 h; Change (%) [4, 17]: 0.59%; Mean stability sample ±SD [4, 17]: 171.1 ± 3.7 ng/mL; Change (%) [4, 18]: −1.81%; Mean stability sample ±SD [4, 18]: 1.632 ± 0.035 ng/mL; Change (%) [4, 19]: 1.81%; Mean stability sample ±SD [4, 19]: 169.2 ± 7.4 ng/mL; Change (%) [4, 20]: 5.71%; Mean stability sample ±SD [4, 20]: 1.481 ± 0.086 ng/mL; Change (%) [4, 21]: 3.61%; Mean stability sample ±SD [4, 21]: 172.1 ± 10.4 ng/mL; Change (%) [4, 22]: 4.29%; Mean stability sample ±SD [4, 22]: 1.460 ± 0.077 ng/mL |
